Results: publication PMC10270725 (Journal of medicinal chemistry, 2023)

How the values were obtained:
[1] = tested on: TEAD transcription (pan-TEAD response element luciferase reporter) in NCI-H226 cells; assay: TEAD gene reporter; type: cell-based
Method in brief: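 NCI-H226 cells (RPMI1640, 10% FBS, 1% penicillin/streptomycin) were transduced with TEAD luciferase reporter lentivirus plus 8 μg/mL polybrene and puromycin-selected from day 3. Reporter cells were seeded at 1000 cells/well in 384-well plates and dosed with test compound for 3 days. One-Glo luciferase signal was normalized to CellTiter-Glo viability.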

[2] = molecular target: His-TEAD3-YBD recombinant protein (Homo sapiens, UniProt Q99594); assay: TEAD3 TR-FRET biochemical assay; type: binding; conditions: fixed time point 5 h
Chain of His-TEAD3-YBD recombinant protein (Q99594 219-435 limits assumed): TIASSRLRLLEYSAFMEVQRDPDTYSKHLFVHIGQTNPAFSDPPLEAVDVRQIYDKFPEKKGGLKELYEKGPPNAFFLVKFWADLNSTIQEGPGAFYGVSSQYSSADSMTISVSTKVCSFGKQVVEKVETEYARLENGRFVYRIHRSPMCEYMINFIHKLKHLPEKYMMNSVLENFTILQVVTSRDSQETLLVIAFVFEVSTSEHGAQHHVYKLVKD
Method in brief: (§1)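 100 nM His-TEAD-YBD was pretreated with test compound for 5 h. Then 800 nM FAM-labeled tracer built from a reversible pan-TEAD inhibitor was added, with anti-6His Tb cryptate antibody (50 ng/mL final). TR-FRET was read at 490/520 nm. IC50 is mean ± SEM of two experiments, each with three biological replicates.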

[3] = molecular target: His-TEAD1-YBD recombinant protein (Homo sapiens, UniProt P28347); assay: TEAD1 TR-FRET biochemical assay; type: binding; conditions: fixed time point 5 h
Chain of His-TEAD1-YBD recombinant protein (P28347 209-424): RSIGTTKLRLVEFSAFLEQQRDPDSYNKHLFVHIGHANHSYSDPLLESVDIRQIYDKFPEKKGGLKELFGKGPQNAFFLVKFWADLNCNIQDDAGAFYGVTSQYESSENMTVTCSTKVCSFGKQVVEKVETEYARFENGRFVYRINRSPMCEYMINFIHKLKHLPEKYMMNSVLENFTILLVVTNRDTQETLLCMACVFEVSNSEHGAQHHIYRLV
Method in brief: as §1

[4] = molecular target: His-TEAD2-YBD recombinant protein (Homo sapiens, UniProt Q15562); assay: TEAD2 TR-FRET biochemical assay; type: binding; conditions: fixed time point 5 h
Chain of His-TEAD2-YBD recombinant protein (Q15562 217-447 limits assumed): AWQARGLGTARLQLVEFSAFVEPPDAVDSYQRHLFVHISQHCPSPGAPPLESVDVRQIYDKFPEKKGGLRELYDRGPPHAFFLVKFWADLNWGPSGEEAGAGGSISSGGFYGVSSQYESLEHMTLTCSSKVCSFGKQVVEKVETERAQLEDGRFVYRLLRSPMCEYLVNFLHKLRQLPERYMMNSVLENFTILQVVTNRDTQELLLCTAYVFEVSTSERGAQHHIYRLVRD
Method in brief: as §1

[5] = molecular target: His-TEAD4-YBD recombinant protein (Homo sapiens, UniProt Q15561); assay: TEAD4 TR-FRET biochemical assay; type: binding; conditions: fixed time point 5 h
Chain of His-TEAD4-YBD recombinant protein (Q15561 217-434 limits assumed): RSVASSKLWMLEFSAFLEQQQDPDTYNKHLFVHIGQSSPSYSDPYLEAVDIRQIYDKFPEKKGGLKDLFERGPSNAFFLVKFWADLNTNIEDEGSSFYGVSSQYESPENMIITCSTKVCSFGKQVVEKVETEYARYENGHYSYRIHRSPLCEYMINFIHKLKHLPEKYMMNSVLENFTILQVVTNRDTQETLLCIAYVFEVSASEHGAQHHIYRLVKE
Method in brief: as §1

[6] = tested on: NF2-sufficient NCI-H28 mesothelioma cells; assay: Proliferation assay in NCI-H28 cells; type: cell-based
[7] = molecular target: recombinant TEAD1-YBD protein (Homo sapiens, UniProt P28347); assay: Intact mass spectrometry analysis of covalent labeling; type: binding; conditions: 10-fold molar excess of compound, 1 h at rt
Chain of recombinant TEAD1-YBD protein (P28347 209-424): as the sequence (P28347 209-424) above
Method in brief: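 TEAD1-YBD (residues 209−424, N-terminal 6×His) was expressed in Rosetta(DE3) pLysS and purified on cobalt resin, then by gel filtration. Protein was incubated with DMSO or test compound for 1 h at rt. It was desalted 4 min in 0.2 M acetic acid on a POROS 50R2 column and eluted with a 1-min 0–100% acetonitrile gradient in 0.2 M acetic acid. Analysis was electrospray (4.5 kV) ion-trap MS.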

Compound	TEAD3 TR-FRET IC50 [2]	TEAD1 TR-FRET IC50 [3]	TEAD2 TR-FRET IC50 [4]	TEAD4 TR-FRET IC50 [5]	effect on proliferation of NCI-H28 cells [6]	also measured
CN(C)C/C=C/C(=O)N1C[C@@H](n2cc(-c3cccnc3)nn2)[C@H](OCc2ccc(C(F)(F)F)cc2)C1 [Compound 19, (E)-4-(Dimethylamino)-1-((3R,4R)-3-(4-(pyridin-3-yl)-1H-1,2,3-triazol-1-yl)-4-(4-(trifluoromethyl)benzyloxy)pyrrolidin-1-yl)but-2-en-1-one]	inactive	inactive	inactive	inactive	–	IC50 in the reporter gene assay (TEAD transcription) ([1]; NCI-H226 reporter cells, 3 day treatment, mean ± SEM): did not inhibit
C=C(F)C(=O)N1C[C@@H](Nc2ncccn2)[C@H](OCc2ccc(C(F)(F)F)cc2)C1 [Compound 22, 2-Fluoro-1-((3R,4R)-3-(pyrimidin-2-ylamino)-4-((4-(trifluoromethyl)benzyl)oxy)pyrrolidin-1-yl)prop-2-en-1-one]	–	–	–	–	limited effect	covalent complex formation with TEAD1-YBD (intact mass shift) [7]: mass shift consistent with compound 22
C=CC(=O)N1C[C@@H](Nc2ncccn2)[C@H](OCc2ccc(C(F)(F)F)cc2)C1 (relative stereo) [Compound 14, 1-(trans-3-(Pyrimidin-2-ylamino)-4-((4-(trifluoromethyl)benzyl)-oxy)pyrrolidin-1-yl)prop-2-en-1-one]	–	–	–	–	limited effect	–
C=CC(=O)N1C[C@@H](n2cc(-c3cccnc3)nn2)[C@H](OCc2ccc(C(F)(F)F)cc2)C1 (relative stereo) [Compound 1, 1-(trans-3-(4-(Pyridin-3-yl)-1H-1,2,3-triazol-1-yl)-4-((4-(trifluoromethyl)benzyl)oxy)pyrrolidin-1-yl)prop-2-en-1-one]	low nanomolar	low nanomolar	low nanomolar	low nanomolar	–	EC50 ([1]; Homo sapiens, NCI-H226, 72 h, read-out: EC50 in the TEAD reporter assay): 106 ± 30 nM
1-(trans-4-(5-Fluoropyrimidin-2-ylamino)-3-(4-(trifluoromethyl)-benzyloxy)piperidin-1-yl)prop-2-en-1-one [Compound 16]	–	–	–	–	–	IC50 ([1]; read-out: IC50 in the reporter gene assay (TEAD transcription), NCI-H226 reporter cells, 3 day treatment, mean ± SEM): 171 ± 88 nM
